Published values gathered from unrelated publications.

The Tmax of COc1ccc2[nH]cc(CCNc3nccc(Nc4cccc5c4ccn5C)n3)c2c1 is reported as 15 min (mouse, plasma; oral, 28.6 mg/kg).
With N=c1c2c(-c3ccccc3)c(-c3ccccc3)n(Cc3ccccc3)c2ncn1[C@H]1CC[C@H](O)CC1 the efflux ratio was 10 (Caco-2; 3 µM, 2 h, pH 7.4).
The Cmax of CC[C@H](C)[C@H](NC(=O)[C@H](CC(C)C)NC(=O)[C@H](Cc1c[nH]c2ccccc12)NC(=O)[C@H](CCC(N)=O)NC(=O)[C@@H](NC(=O)[C@H](Cc1ccccc1)NC(=O)[C@H](C)NC(=O)[C@H](CCCCNC(=O)COCCOCCNC(=O)COCCOCCNC(=O)CC[C@H](NC(=O)CCCCCCCCCCCCCCCCCCC(=O)O)C(=O)O)NC(=O)[C@H](CCC(N)=O)NC(=O)[C@H](C)NC(=O)[C@@H](NC(=O)[C@H](CCCCN)NC(=O)[C@H](CC(=O)O)NC(=O)[C@H](CC(C)C)NC(=O)C(C)(C)NC(=O)[C@@H](NC(=O)[C@H](CO)NC(=O)[C@H](Cc1ccc(O)cc1)NC(=O)[C@H](CC(=O)O)NC(=O)[C@H](CO)NC(=O)[C@@H](NC(=O)[C@H](Cc1ccccc1)NC(=O)[C@@H](NC(=O)CNC(=O)[C@H](CCC(=O)O)NC(=O)C(C)(C)NC(=O)[C@@H](N)Cc1ccc(O)cc1)[C@@H](C)O)[C@@H](C)O)[C@@H](C)CC)[C@@H](C)CC)C(C)C)C(=O)N[C@@H](C)C(=O)NCC(=O)NCC(=O)N1CCC[C@H]1C(=O)N[C@@H](CO)C(=O)N[C@@H](CO)C(=O)NCC(=O)N[C@@H](C)C(=O)N1CCC[C@H]1C(=O)N1CCC[C@H]1C(=O)N1CCC[C@H]1C(=O)N[C@@H](CO)C(N)=O is reported as 379 ng/mL (human, plasma; subcutaneous, 5 mg, patients).
C[C@]12CC[C@H](n3ccnc3)CC1=CC[C@@H]1[C@@H]2CC[C@]2(C)C(n3cnc4ccccc43)=CC[C@@H]12.Cl has a Tmax of 800 min (male CD-1 mouse, plasma; oral, 10 mg/kg).
The Cmax of c1cc([C@H]2CC[C@]3(CC2)OO[C@]2(O3)C3CC4CC(C3)CC2C4)ccc1OCCN1CCOCC1 is reported as 732 ng/mL (human, plasma; oral, 400 mg, patients).
The Cmax of CC(=C/C=C/C(C)=C/C(=O)O)/C=C1\CCCc2ccccc21 is reported as 55.9 ng/mL (human, plasma; oral, 10 mg, single dose, fasted, healthy volunteers).
N#Cc1cc(NC(=O)[C@H]2c3ccccc3C(=O)N(CC(F)(F)F)[C@@H]2c2cccnc2)ccc1F has an NOAEL of 30 mg/kg (general toxicity; beagle dog; oral, multiple doses).
C/N=c1\nc(-c2ccccc2)n(-c2ccccc2)s1 has an efflux ratio of 0.962 (Caco-2; 20 µM, 95 min).
With N=C(N)NCCC[C@@H](NC(=O)[C@@H](N)Cc1ccccc1)C(=O)N[C@@H](Cc1ccccc1)C(=O)N[C@@H](CCCCN)C(N)=O the Cmax was 886 ng/mL (human, plasma; subcutaneous, 15 mg, patients).
Cc1nc2c(=O)n(C)c(=O)nc-2n(C)n1 has an efflux ratio of 1 (Caco-2).
For C[C@]12CC[C@H](O)CC1=CC[C@@H]1[C@@H]2CC[C@]2(C)C(n3cnc4ccccc43)=CC[C@@H]12.Cl, the Tmax was 25.2 min (mouse, plasma; oral, 10 mg/kg).
With Cc1ccccc1C(=O)NN=Cc1ccc(O)c(Br)c1 the Tmax was 30 min (mouse, plasma; intraperitoneal, 1.6 mg/kg).
